Measured values: paper PMC9899605 (Cancer Science, 2022)
Where two headings read alike, the source gives them in different places.

What was measured:
BT-474 = test: Growth inhibition assay, BT-474; type: cell-based; settings: Homo sapiens, BT-474, 72 h, read-out: GI50 (nmol/L), mean ± SD
In short: (§1)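 Cell lines were STR-authenticated; MCF10A lines stably express mutant HER2. Test compounds were dissolved in DMSO and added to the cells. Growth was assessed 3 days after treatment, and GI50 was derived as the mean of three independent experiments.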

NCI-H1975 = test: Growth inhibition assay, NCI-H1975; type: cell-based; settings: Homo sapiens, NCI-H1975, 72 h, read-out: GI50 (nmol/L), mean ± SD
NCI-H460 = test: Growth inhibition assay, NCI-H460; type: cell-based; settings: Homo sapiens, NCI-H460, 72 h, read-out: GI50 (nmol/L), mean ± SD
MCF10A_HER2/insYVMA = test: Growth inhibition assay, MCF10A_HER2/insYVMA; type: cell-based; settings: Homo sapiens, 72 h, read-out: GI50 (nmol/L), mean ± SD
In short: as §1

A-431 = test: Growth inhibition assay, A-431; type: cell-based; settings: Homo sapiens, A-431, 72 h, read-out: GI50 (nmol/L), mean ± SD
In short: as §1

NCI-H1781 = test: Growth inhibition assay, NCI-H1781; type: cell-based; settings: Homo sapiens, NCI-H1781, 72 h, read-out: GI50 (nmol/L), mean ± SD
In short: as §1

NCI-N87 = test: Growth inhibition assay, NCI-N87; type: cell-based; settings: Homo sapiens, NCI-N87, 72 h, read-out: GI50 (nmol/L), mean ± SD
In short: as §1

[1] = in rodents, cited from earlier work
HCC827 = test: Growth inhibition assay, HCC827; type: cell-based; settings: Homo sapiens, HCC827, 72 h, read-out: GI50 (nmol/L), mean ± SD
NIH/3T3_EGFR vIII = test: Growth inhibition assay, NIH/3T3_EGFR vIII; type: cell-based; settings: 72 h, read-out: GI50 (nmol/L), mean ± SD
[2] = tested on: NCI-H1975 EGFR D770_N771insSVD; test: Growth inhibition assay, NCI-H1975 EGFR D770_N771insSVD; type: cell-based; settings: Homo sapiens, NCI-H1975, 72 h, read-out: GI50 (nmol/L), mean ± SD
[3] = tested on: HER2/HER3 signaling in SK-BR-3 cell line; test: Western blot of HER2 signaling pathway in SK-BR-3 cells; type: cell-based; settings: SK-BR-3, 30–300 nmol/L

| SMILES | GI50 (BT-474) [nmol/L] | GI50 (NCI-H1975) [nmol/L] | GI50 (NCI-H460) [nmol/L] | GI50 (MCF10A_HER2/insYVMA) [nmol/L] | GI50 (A-431) [nmol/L] | GI50 (NCI-H1781) [nmol/L] | GI50 (NCI-N87) [nmol/L] | Kp,uu,brain ([1]; no reference given) | Kp,uu,brain [1] | GI50 (HCC827) [nmol/L] | GI50 (NIH/3T3_EGFR vIII) [nmol/L] | GI50 [2] [nmol/L] | phosphorylation of HER2, HER3, and their downstream proteins [3] | phosphorylation of HER3 and its downstream targets, AKT and ERK, at 48 h ([3]; 48 h) |
| --- | --- | --- | --- | --- | --- | --- | --- | --- | --- | --- | --- | --- | --- | --- |
| CN(C)C/C=C/C(=O)Nc1cc2c(Nc3ccc(F)c(Cl)c3)ncnc2cc1O[C@H]1CCOC1 [Afatinib, afatinib] | 2.42 ± 2.34 | 108 ± 40 | > 1000 | 102 ± 17 | 9.33 ± 0.72 | 13.8 ± 8.7 | 1.47 ± 0.81 | 0.0062 |  |  |  |  |  |  |
| C[C@H]1Oc2cc(cnc2N)-c2c(nn(C)c2C#N)CN(C)C(=O)c2ccc(F)cc21 [lorlatinib] |  |  |  |  |  |  |  |  | 0.21 |  |  |  |  |  |
| Cc1cc(Nc2ncnc3ccc(NC4=NC(C)(C)CO4)cc23)ccc1Oc1ccn2ncnc2c1 [Tucatinib, tucatinib] | 8.88 ± 8.19 | > 1000 | > 1000 | > 1000 | > 1000 | 229 ± 149 | 12.2 ± 8.6 |  |  | > 1000 | > 1000 | > 1000 | inhibited | increased |
| CCOc1cc2ncc(C#N)c(Nc3ccc(OCc4ccccn4)c(Cl)c3)c2cc1NC(=O)/C=C/CN(C)C [Neratinib, neratinib] | 1.03 ± 0.69 | 236 ± 147 | 860 ± 67 | 84.3 ± 9 | 35.8 ± 9.7 | 15.4 ± 5.9 | 0.946 ± 0.771 |  |  | 292 ± 187 | 114 ± 72 | 130 ± 60 |  |  |
